This is an account of results in ChEMBL document CHEMBL1143772, “Samarium(II) promoted stereoselective synthesis of antiproliferative cis-beta-alkoxy-gamma-alkyl-gamma-lactones” (2007).

Assay type in all cases: functional
The subject of test [1] is A2780. Kind of test: Antiproliferative activity against human A2780 cells after 48 hrs by SRB assay. The conditions noted are these: A2780, 48 h; for CC50: read-out: LC50 (the source's name). In short, it runs like this:
(§1)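 NCI protocol, SRB read-out after 48 h continuous drug exposure; top test concentration 100 µM. A dose–response curve gives percentage growth (PG). GI50, TGI and LC50 are the concentrations at PG +50, 0 and −50. Values in µM, means of two to four experiments with standard deviation.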
Background: Sulforhodamine B stains cellular protein and so reports cell mass.

The subject of test [2] is SW1573. The experiment in a line: Antiproliferation activity against human SW1573 cells after 48 hrs by SRB assay. The conditions noted are these: SW1573, 48 h. The gist of the method:
as §1

For test [3], the system named is WiDr. The experiment in a line: Antiproliferation activity against human WiDr cells after 48 hrs by SRB assay. The conditions noted are these: for CC50: read-out: LC50 (the source's name). The gist of the method: as §1

Regarding `CCCCCCC[C@H]1OC(=O)C[C@H]1OC1CCCCC1`, in test [1], growth was halved (GI50) at 16 µM, total growth inhibition (TGI) required 31 µM and the CC50 was 61 µM. Besides, in test [2], growth was halved (GI50) at 18 µM, the LC50 (concentration giving 50% net cell kill) turned out to be 71 µM and total growth inhibition (TGI) required 36 µM. Moreover, in test [3], it took 16 µM to inhibit growth by half (GI50), net growth stopped (TGI) at 33 µM and the CC50 was determined as 71 µM.
With `C#CC(CCCCCCC)O[C@@H]1CC(=O)O[C@@H]1CCCCCCC` (some centres not stated), in test [1], the GI50 turned out to be 22 µM, total growth inhibition (TGI) required 51 µM and the CC50 was determined as 80 µM. Also, in test [2], the GI50 was found to be 32 µM, the LC50 (concentration giving 50% net cell kill) was found to be 97 µM and the concentration for total growth inhibition (TGI) is 83 µM. Also, in test [3], it took 32 µM to inhibit growth by half (GI50) and the total growth inhibition concentration (TGI) amounted to 86 µM.
As for `CCCCCCC[C@H]1OC(=O)C[C@H]1OCc1ccccc1`, the GI50 in test [1] is 63 µM; in test [2], 52 µM; in test [3], 44 µM.
Consider `CCCCCCC[C@H]1OC(=O)C[C@H]1OC1C=CCCC1` (some centres not stated), for which, in test [1], the GI50 came to 84 µM. In test [2], this compound yielded a concentration for 50% growth inhibition (GI50) of 23 µM, an LC50 (concentration giving 50% net cell kill) of 95 µM and a TGI of 49 µM.
For the compound `C=CCC(C)O[C@@H]1CC(=O)O[C@@H]1CCCCCCC` (some centres not stated), the GI50 in test [1] came out at 48 µM; in test [2], 33 µM; in test [3] it was 39 µM. Further, the TGI in test [2] was 83 µM.
For `C=CC(CCCCC)O[C@@H]1CC(=O)O[C@@H]1CCCCCCC` (some centres not stated), in test [1], the GI50 was 19 µM, total growth inhibition (TGI) required 42 µM and the CC50 is 88 µM. In test [2], this compound came in with a 50% growth inhibitory concentration (GI50) of 27 µM, an LC50 (concentration giving 50% net cell kill) of 96 µM and a TGI of 78 µM. Besides, in test [3], the GI50 amounted to 27 µM, the total growth inhibition concentration (TGI) was 81 µM and the CC50 turned out to be 97 µM.

One may read the GI50 as the concentration at which growth is held to half of that of the control. A high value points to lower sensitivity of the cells. What is called TGI is the concentration at which net growth stops. A high value points to lower sensitivity of the cells.
